Reference: ChEMBL document CHEMBL3352477 (ACS Med Chem Lett, 2015)
pIC50: −log10 of the molar value.

Legend:
[1] = biological target: Serine/threonine-protein kinase/endoribonuclease IRE1 (Homo sapiens, UniProt O75460); experiment: Inhibition of human IRE1alpha using 5'[6FAM]-GAGUCCGCAGCACUC-[BHQ1]3' substrate by biochemical fluorescence quenching assay
Summary of the method: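 RNase activity of autophosphorylated IRE1α, read as cleavage of an XBP1 stem-loop RNA substrate. This format picks up inhibitors acting at either the kinase or the RNase domain.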

[2] = tested on: HT-1080; experiment: Inhibition of human XBP1 splicing in human HT1080-CMV-XBP1-Luciferase cells assessed as luciferase signal by Promega Bright-Glo luciferase assay; format: functional
Summary of the method: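 HT1080 cells carried an XBP1–luciferase fusion that is in frame and expressed only from the spliced XBP1 transcript. Thapsigargin induced the UPR and activated IRE1α to drive splicing. The luciferase signal was quantified as the measure of cellular XBP1 splicing.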

[3] = Inhibition of aurora (unknown origin) assessed as phosphorylation of histone H3; set-up: species or system Homo sapiens
[4] = biological target: Mitogen-activated protein kinase 10 (Homo sapiens, UniProt P53779); experiment: Inhibition of human wild type JNK3 using biotinylated ATF2 substrate assessed as phosphorylation at thr53 on ATF2 by fluorescent plate reader
Mitogen-activated protein kinase 10, sequence (P53779 whole entry): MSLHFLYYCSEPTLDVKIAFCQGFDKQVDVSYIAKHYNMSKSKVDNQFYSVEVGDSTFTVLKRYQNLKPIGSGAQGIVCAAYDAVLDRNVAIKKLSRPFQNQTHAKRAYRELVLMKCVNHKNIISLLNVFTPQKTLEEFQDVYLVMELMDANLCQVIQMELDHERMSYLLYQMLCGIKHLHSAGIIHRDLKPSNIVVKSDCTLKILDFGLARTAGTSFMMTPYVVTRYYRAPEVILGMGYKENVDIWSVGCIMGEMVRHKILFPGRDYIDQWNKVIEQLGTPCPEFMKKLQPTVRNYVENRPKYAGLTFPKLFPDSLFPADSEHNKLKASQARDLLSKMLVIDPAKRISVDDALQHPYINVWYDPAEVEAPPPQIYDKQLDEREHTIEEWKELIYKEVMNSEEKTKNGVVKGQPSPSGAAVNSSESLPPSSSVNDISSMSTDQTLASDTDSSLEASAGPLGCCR

Serine/threonine-protein kinase/endoribonuclease IRE1, sequence (O75460 whole entry, the tested form may be a part): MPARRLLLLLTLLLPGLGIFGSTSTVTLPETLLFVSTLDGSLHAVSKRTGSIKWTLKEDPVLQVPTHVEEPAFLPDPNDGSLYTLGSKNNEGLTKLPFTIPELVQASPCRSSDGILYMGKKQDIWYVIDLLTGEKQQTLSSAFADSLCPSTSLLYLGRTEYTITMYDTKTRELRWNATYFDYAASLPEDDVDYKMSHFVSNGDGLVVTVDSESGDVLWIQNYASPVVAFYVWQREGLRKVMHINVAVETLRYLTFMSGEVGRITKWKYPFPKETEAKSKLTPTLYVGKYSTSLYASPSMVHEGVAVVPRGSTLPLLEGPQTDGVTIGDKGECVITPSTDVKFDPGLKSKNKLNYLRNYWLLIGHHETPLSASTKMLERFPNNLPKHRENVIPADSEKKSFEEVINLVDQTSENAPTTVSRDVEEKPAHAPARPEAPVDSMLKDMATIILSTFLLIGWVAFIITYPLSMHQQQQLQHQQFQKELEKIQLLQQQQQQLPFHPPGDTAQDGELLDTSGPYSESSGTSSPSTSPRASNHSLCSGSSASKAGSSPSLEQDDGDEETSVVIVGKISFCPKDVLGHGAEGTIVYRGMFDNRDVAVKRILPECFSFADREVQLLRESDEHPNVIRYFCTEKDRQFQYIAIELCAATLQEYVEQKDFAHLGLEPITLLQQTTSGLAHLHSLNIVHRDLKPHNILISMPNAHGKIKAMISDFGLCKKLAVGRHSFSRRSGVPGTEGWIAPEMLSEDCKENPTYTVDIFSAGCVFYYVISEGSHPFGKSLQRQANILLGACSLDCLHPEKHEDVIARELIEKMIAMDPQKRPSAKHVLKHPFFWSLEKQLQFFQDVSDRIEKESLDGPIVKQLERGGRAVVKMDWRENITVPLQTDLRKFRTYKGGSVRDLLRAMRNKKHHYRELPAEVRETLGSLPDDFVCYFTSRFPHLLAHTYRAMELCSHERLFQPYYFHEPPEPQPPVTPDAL

| Compound | pIC50 [1] | pIC50 [2] | pIC50 [3] | pIC50 [4] |
| --- | --- | --- | --- | --- |
| CN(C)CCNc1nccc(-c2cccnc2Oc2ccc(Nc3nc4ccccc4[nH]3)c3ccccc23)n1 | 7.15 | 6.57 | 4.80 | 6.46 |
| Cc1cc(Nc2nc3ccccc3[nH]2)c2ccccc2c1Oc1ncccc1-c1ccnc(NCCN(C)C)n1 | 7.85 | 6.70 | < 4.30 | 6.15 |
| CC(C)CCNc1nccc(-c2cccnc2Oc2ccc(Nc3nc4ccccc4[nH]3)c3ccccc23)n1 | < 4.00 | 4.82 | – | 7.49 |
| OCCNc1nccc(-c2cccnc2Oc2ccc(Nc3nc4ccccc4[nH]3)c3ccccc23)n1 | 6.77 | 6.06 | – | 7.92 |
| CN1CCCC(Nc2nccc(-c3cccnc3Oc3ccc(Nc4nc5ccccc5[nH]4)c4ccccc34)n2)C1 (centres undefined) | 7.54 | 6.51 | – | 8.26 |
| c1cnc(Oc2ccc(Nc3nc4ccccc4[nH]3)c3ccccc23)c(-c2ccnc(N[C@@H]3CCCNC3)n2)c1 | 7.29 | 6.24 | – | 7.85 |
| c1cnc(Oc2ccc(Nc3nc4ccccc4[nH]3)c3ccccc23)c(-c2ccnc(N[C@H]3CCCNC3)n2)c1 | 8.01 | 7.51 | – | 7.51 |
| N[C@H]1CC[C@H](Nc2nccc(-c3cccnc3Oc3ccc(Nc4nc5ccccc5[nH]4)c4ccccc34)n2)CC1 | 7.96 | 7.48 | – | 8.72 |
| N[C@H]1CC[C@@H](Nc2nccc(-c3cccnc3Oc3ccc(Nc4nc5ccccc5[nH]4)c4ccccc34)n2)CC1 | 7.37 | 6.47 | – | 8.12 |
| Cc1cc(Nc2nc3ccccc3[nH]2)c2ccccc2c1Oc1ncccc1-c1ccnc(N[C@H]2CC[C@H](N)CC2)n1 | 8.19 | 7.48 | – | 8.72 |
| Cc1cc(Nc2nc3ccccc3[nH]2)c2ccccc2c1Oc1ncccc1-c1ccnc(N[C@H]2CCCNC2)n1 | 8.29 | 7.89 | – | 7.70 |
| Cc1cc(Nc2nc3ccccc3o2)c2ccccc2c1Oc1ncccc1-c1ccnc(N[C@H]2CC[C@H](N)CC2)n1 | 7.85 | 7.29 | – | 8.15 |
| Cc1cc(NS(=O)(=O)c2ccccc2)c2ccccc2c1Oc1ncccc1-c1ccnc(N[C@H]2CC[C@H](N)CC2)n1 | 7.35 | 6.23 | – | 5.66 |
| COc1ccccc1S(=O)(=O)Nc1cc(C)c(Oc2ncccc2-c2ccnc(N[C@H]3CC[C@H](N)CC3)n2)c2ccccc12 | 7.27 | 6.36 | – | 5.92 |
| Cc1cc(NS(=O)(=O)c2ccccc2C#N)c2ccccc2c1Oc1ncccc1-c1ccnc(N[C@H]2CC[C@H](N)CC2)n1 | 7.92 | 7.21 | – | 6.40 |
| Cc1cc(NS(=O)(=O)c2ccccc2Cl)c2ccccc2c1Oc1ncccc1-c1ccnc(N[C@H]2CC[C@H](N)CC2)n1 | 7.85 | 7.38 | – | 5.80 |
| Cc1ccc2c(NS(=O)(=O)c3ccccc3Cl)cccc2c1Oc1ncccc1-c1ccnc(N[C@H]2CC[C@H](N)CC2)n1 | 7.66 | 6.92 | – | 6.27 |
| Cc1ccc2c(NS(=O)(=O)c3ccccc3Cl)cccc2c1Oc1ncccc1-c1ccnc(N[C@H]2CCCNC2)n1 | 7.89 | 7.00 | – | 5.60 |
| N[C@H]1CC[C@H](Nc2nccc(-c3cccnc3Oc3ccc(NS(=O)(=O)c4ccccc4Cl)c4ccccc34)n2)CC1 | 7.51 | 6.24 | – | 6.40 |
